Experimental data reported in ChEMBL document CHEMBL1124802 (J Med Chem, 1990).

What was measured:
[1] = Stimulation of Adenylate cyclase from rat striatal membranes; format: cell membranes, Membrane
Procedure, shortened: (§1)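 Rat striatum homogenised in HEPES/EGTA buffer. […] Stopped with SDS, then ZnSO4/Ba(OH)2 precipitation. [32P]cAMP isolated by HPLC with UV-tracked internal standard and counted; percent stimulation calculated from peak areas and radioactivity.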

[2] = Percentage maximum stimulation adenylate cyclase was measured versus DA; procedure, shortened: as §1
[3] = biological target: D(2) dopamine receptor (Rattus norvegicus, UniProt P61169); assay: Displacement of [3H]- -spiperone from Dopamine receptor D2 in rat striatum
Procedure, shortened: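 Same rat striatal membrane preparation and buffer (50 mM HEPES, 4 mM MgCl2, pH 7.4). Competition with [3H]spiperone in 1.0 mL at 37 °C for 15 min. Nonspecific binding defined with 1 µM chlorpromazine. Bound ligand collected by glass-fibre filtration and counted by scintillation; protein measured by Lowry.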

[4] = biological target: D(1A) dopamine receptor (Rattus norvegicus, UniProt P18901); assay: Displacement of [3H]- #NAME? from binding Dopamine receptor D1 in rat striatum
Procedure, shortened: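 Rat striatal membranes, homogenised and washed twice by centrifugation in ice-cold 50 mM HEPES with 4 mM MgCl2, pH 7.4, at about 2 mg wet weight/mL. Competition with the tritiated selective D1 antagonist in 1.0 mL of the same buffer, 37 °C for 15 min. Nonspecific binding defined with 1 µM of the unlabelled antagonist. Filtration and scintillation counting; protein measured by Lowry.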

Sequence of D(1A) dopamine receptor (P18901 whole entry): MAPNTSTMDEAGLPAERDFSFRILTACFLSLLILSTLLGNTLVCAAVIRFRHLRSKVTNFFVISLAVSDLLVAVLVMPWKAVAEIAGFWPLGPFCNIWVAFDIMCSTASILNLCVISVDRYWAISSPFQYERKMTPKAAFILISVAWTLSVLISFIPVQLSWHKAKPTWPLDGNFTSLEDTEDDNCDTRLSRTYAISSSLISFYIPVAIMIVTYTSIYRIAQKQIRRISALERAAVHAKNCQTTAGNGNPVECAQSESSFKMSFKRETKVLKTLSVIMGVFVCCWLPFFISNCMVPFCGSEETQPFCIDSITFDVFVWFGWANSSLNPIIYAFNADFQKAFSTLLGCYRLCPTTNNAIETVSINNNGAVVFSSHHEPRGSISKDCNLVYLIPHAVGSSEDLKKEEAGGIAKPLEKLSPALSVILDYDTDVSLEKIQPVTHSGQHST
Sequence of D(2) dopamine receptor (P61169 whole entry): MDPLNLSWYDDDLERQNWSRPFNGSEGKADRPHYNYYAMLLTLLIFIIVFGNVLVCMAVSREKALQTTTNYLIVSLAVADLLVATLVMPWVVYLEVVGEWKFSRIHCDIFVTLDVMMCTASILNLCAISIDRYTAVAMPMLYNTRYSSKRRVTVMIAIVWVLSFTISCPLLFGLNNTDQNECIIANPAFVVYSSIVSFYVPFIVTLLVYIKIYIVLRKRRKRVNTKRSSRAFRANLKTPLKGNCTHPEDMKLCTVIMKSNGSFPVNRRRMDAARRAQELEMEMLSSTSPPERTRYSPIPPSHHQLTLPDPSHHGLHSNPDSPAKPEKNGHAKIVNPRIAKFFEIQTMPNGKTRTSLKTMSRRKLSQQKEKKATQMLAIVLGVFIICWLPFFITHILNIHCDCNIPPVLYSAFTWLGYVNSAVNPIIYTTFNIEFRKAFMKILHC

SMILES: CN1Cc2ccccc2[C@@H]2c3cc(O)c(O)cc3CC[C@H]21
- EC50 [1]: 1000 nM
- Max stimulation [2]: 63
- IC50 [3]: 136 nM
- IC50 [4]: 91 nM

SMILES: Oc1cc2c(cc1O)[C@H]1CCCN[C@@H]1CC2
- EC50 [1]: > 10 nM
- Max stimulation [2]: 33
- IC50 [3]: 68 nM
- IC50 [4]: > 5000 nM

SMILES: Oc1cc2c(cc1O)[C@H]1c3ccccc3CN[C@@H]1CC2 [DIHYDREXIDINE]
- EC50 [1]: 70 nM
- Max stimulation [2]: 120

SMILES: Oc1cc2c(cc1O)[C@@H](c1ccccc1)CNCC2 [(R)-SKF-38393]
- EC50 [1]: 100 nM
- Max stimulation [2]: 50

SMILES: Oc1cc2c(cc1O)[C@@H]1c3ccccc3CN[C@@H]1CC2
- Max stimulation [2]: 17

SMILES: Oc1cc2c(cc1O)CC(NCc1ccccc1)CC2 (configuration not stated)
- Max stimulation [2]: 25
- IC50 [3]: 290 nM
- IC50 [4]: > 5000 nM

SMILES: NCCc1ccc(O)c(O)c1 [DOPAMINE]
- EC50 [1]: 5000 nM
- Max stimulation [2]: 100

SMILES: CN1CCc2cc(Cl)c(O)cc2[C@@H](c2ccccc2)C1
- Max stimulation [2]: 0

SMILES: CCCN1Cc2ccccc2[C@@H]2c3cc(O)c(O)cc3CC[C@H]21
- EC50 [1]: > 10 nM
- Max stimulation [2]: 32
- IC50 [3]: 53 nM
- IC50 [4]: 651 nM

SMILES: Oc1ccc([C@@H]2CNCc3sccc32)cc1O
- EC50 [1]: 700 nM
- Max stimulation [2]: 120
- IC50 [3]: 285 nM
- IC50 [4]: 120 nM
